Screening results deposited in PubChem by Sanford-Burnham Center for Chemical Genomics.
Only some compounds are listed: those with a hit (about 2.3% of all), similar ones and a draw of the others.
SKN-1 block – inhibitors of C. elegans SKN-1. C. elegans VP596 Pgst-4::GFP/RFP ratio, acrylamide-induced, 24 h. inhibition, % at 21.8 µM. actives 0.49% (n = 360,000). AID 624304;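 active = interference check ratio from 0.5 to 1.5 plus GFP to RFP signal ratio inhibition reaching or exceeding a fixed threshold, cut at about 30% in these data, passing the limit was not always enough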
MPTP inh – permeability transition pore inhibition. actives 1.4% (n = 360,000). AID 602449. inhibition, % at 10 µM. isolated mouse mitochondria, Ca2+ swelling absorbance, 30 min;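 active = inhibition of 50% or more, scaled per plate between neutral and stimulator controls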
MT1-MMP act inh – blocks activation of human MT1-MMP; P50281; HT1080 RFP-PRO-GFP cells, GFP/RFP ratio fluorescence, overnight; percent of plate control window, DMSO zero; GFP/RFP ratio change, % at 20 µM; actives 0.061% (n = 360,000); AID 651647;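 active = GFP/RFP ratio change of at least 30% with cell ATP level not reduced by more than half and red fluorescence within 50% of control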
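Assay system: HT1080 cells carrying an RFP-PRO-GFP reporter | Dosing: Single dose of 20 µM compound, 1% DMSO final | Incubation: Cells overnight before dosing, compound overnight, 37 °C, 5% CO2 | Evaluation: GFP/RFP fluorescence ratio | Control set: DMSO and RFP-L50D-GFP cell wells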
ATG4B inh – ATG4B (human) cysteine protease inhibition | Q9Y4P1 | ATG4B cleavage of LC3-PLA2, NBD-HPC fluorescence, 1 h | inhibition, % at 8.33 µM | actives 0.51% (n = 340,000) | AID 504462; in the data active = inhibition above about 40%
Target sequence (Q9Y4P1 whole entry, looked up): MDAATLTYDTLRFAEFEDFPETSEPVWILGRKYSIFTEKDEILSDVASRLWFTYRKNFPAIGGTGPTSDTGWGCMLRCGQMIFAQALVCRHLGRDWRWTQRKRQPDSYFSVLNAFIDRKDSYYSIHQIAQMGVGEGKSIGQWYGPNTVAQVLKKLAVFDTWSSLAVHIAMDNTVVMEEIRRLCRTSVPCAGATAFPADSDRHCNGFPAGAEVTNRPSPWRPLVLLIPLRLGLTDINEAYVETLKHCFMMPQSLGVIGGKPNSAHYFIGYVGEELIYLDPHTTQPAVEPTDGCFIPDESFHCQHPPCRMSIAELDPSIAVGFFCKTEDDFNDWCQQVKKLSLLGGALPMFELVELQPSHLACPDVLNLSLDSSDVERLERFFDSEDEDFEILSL
MPTP counter – mitochondrial membrane potential, counter-screen. shares compounds with MPTP inh. isolated mitochondria, Rhodamine 123 fluorescence. inhibition, % at 10 µM. actives 78% (n = 5,000); in the data active = inhibition above about 22%
MPTP abs DR – MPTP inhibition, dose response swelling confirmation. isolated mitochondria swelling, absorbance. actives 58% (n = 780). shares compounds with MPTP inh. IC50, µM; in the data active = IC50 below about 20 µM
MPTP cs DR – counter-screen for mitochondrial permeability transition pore inhibitors, dose response; AID 651564; IC50, µM; shares compounds with MPTP inh; isolated mitochondria counterscreen, fluorescence read-out; actives 49% (n = 780); in the data active = IC50 below about 80 µM
Hits are given with their value; – = inactive; · = no result shown.

SMILES	SKN-1 block	MPTP inh	MT1-MMP act inh	ATG4B inh	MPTP counter	others
Cc1cc(C)cc(NC(=O)N2CCNC(=O)C2CC(=O)Nc2cc(Cl)ccc2Cl)c1 (stereo unspecified)	–	–	–	–	·
S=C(NCCSCc1ccc(Cl)cc1)Nc1ccccc1	–	68	–	–	97
Cc1csc(N=Nc2ccc(N(C)C)cc2)[n+]1[O-]	–	68	–	·	–	MPTP abs DR=–;MPTP cs DR=–
CCCCN(CCCC)S(=O)(=O)c1ccc(NC(=O)c2ccc([N+](=O)[O-])cc2Cl)cc1	–	94.7	–	–	95.9
COc1ccc(CC(N)c2csc(Nc3nncc4ccccc34)n2)cc1 (stereo unspecified)	–	–	–	·	·
CC(=O)N1CCN(c2ccccc2NC(=O)COc2cc(C)cc(C)c2)CC1	–	–	–	–	·
CC(C)C(C)NC(=O)COc1ccc(Sc2ccc(OCC(=O)NC(C)C(C)C)cc2)cc1 (stereo unspecified)	–	79	–	–	89
CCCc1cc(O)c2c(C)cc(=O)oc2c1	–	82	–	–	87
O=C(CCSc1nc(-c2ccco2)cc(C(F)(F)F)n1)NCCc1ccccc1	–	–	–	–	·
Cc1csc2ncnc(N3CCN(C(=S)Nc4ccc(C(F)(F)F)cc4)CC3)c12	–	91	–	–	94
O=C(Nc1ccncc1)c1c(F)c(F)c(F)c(F)c1F	–	–	–	–	·
N/C(=N\OC(=O)c1ccco1)c1ccccc1	–	–	–	–	·
O=C1C=C(NC(=O)Nc2ccc(Cl)c(Cl)c2)CCC1	–	91	–	–	98
COc1ccc(NC(=S)Nc2ccc(F)cc2)cc1	–	–	–	–	·
O=C(Nc1cccc2c1[nH]c1ccccc12)C(F)(F)F	–	99	–	–	87
Cc1nn(-c2cc(N3CCCCC3)ccc2N)c(=O)c2ccccc12	–	–	–	–	·
Cc1cc(C)n(C(=O)C(C)N2C(=O)c3ccccc3C2=O)n1 (stereo unspecified)	–	–	–	–	·
Cc1ccc(Cl)cc1NC(=O)Nc1cccs1	–	87.2	–	–	85.5
COc1ccc(S(=O)(=O)N2CCC(C(=O)NCCc3c[nH]c4ccccc34)CC2)cc1	–	–	–	–	·
CCOC(=O)N(C)OC(=O)Nc1ccc(Cl)c(Cl)c1	–	73.4	–	–	83.1
CNC(=O)C1CC(=O)N(CCc2ccc(C)cc2)C1 (stereo unspecified)	–	–	–	–	·
Fc1ccc(CNC(=S)Nc2ccc(Cl)cc2Cl)cc1	–	100	–	–	106
CCN(C(=O)COC(=O)C1CCN(S(=O)(=O)c2ccc(C)c(C)c2)CC1)C1CCCCC1	–	–	–	–	·
CC(=O)c1ccc(NC(=O)CCCN2C(=O)COc3ccc(C)cc32)cc1	–	–	–	–	·
N#CCC(=O)Nc1ccc(C(=O)OCC(=O)Nc2ccc3ccccc3c2)cc1	–	–	–	–	·
SMILES	SKN-1 block	MPTP inh	MT1-MMP act inh	ATG4B inh	MPTP counter	others
Cc1ccc(S(=O)(=O)/N=C2\C=C(Nc3cccc(C(=O)O)c3)C(=O)c3ccccc32)c(C)c1	–	–	–	–	·
O=C(Nc1nc(-c2ccccn2)cs1)c1ccco1	–	–	–	–	·
COc1cc(Nc2nnc(C)s2)c(Cl)cc1Cl	–	–	–	–	·
S=C(NCc1cccs1)Nc1ccc(Br)cc1Cl	–	75	–	–	79
N#C/C(=C\c1ccc(O)c([N+](=O)[O-])c1)c1nc2ccccc2s1	–	91.2	–	–	63.8
CC(NC(=O)COC(=O)c1cc(NS(=O)(=O)c2ccc(Cl)c([N+](=O)[O-])c2)ccc1O)C1CC2CCC1C2 (stereo unspecified)	–	61	–	–	66
CCC/C=C/c1ccc(CN2C(C(C)C)C(=O)N(Cc3cn(CC4CCCCC4)nn3)CCS2(=O)=O)cc1 (stereo unspecified)	–	–	–	·	·
N#Cc1ccc(NC(=O)NN2CCCCCC2)cc1	–	102	–	–	87
O=C(c1ccc(N2CCCCC2)c([N+](=O)[O-])c1)N1CCN(S(=O)(=O)c2ccccc2)CC1	–	–	–	–	·
O=C(COC(=O)Cn1cnc2ccccc21)Nc1ccc(F)c(F)c1	–	–	–	–	·
O=C(CSc1ccc(C(F)(F)F)cc1[N+](=O)[O-])Nc1ccc2ccccc2c1	–	74	–	–	–	MPTP abs DR=–;MPTP cs DR=–
